B1: tRNA (parent)
chain: GUUCCGUUGGCGUAAUGGUAACGCGUCUCCCUCCUAAGGAGAAGACUGCGGGUUCGAGUCCCGUACGGAACG

Variants of: B1
Assay: yeast fitness, log relative to wild type (ln ratio); higher = fitter; tRNA-Arg(CCU), competitive growth, 37 C, 1 M NaCl
Procedure, shortened: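 Fitness is the natural log of each genotype's generations divided by the wild type's. Generations were derived as OD-scaled log2 output/input frequency from 125 bp paired-end Illumina counts, weighting replicates by inverse variance. Pools of the tRNA-Arg(CCU) variant library, on a HIS3 centromeric plasmid in BY4742 lacking the chromosomal gene, grew ~6.5 generations (~26.5 h) in SC-HIS 1M NaCl at 37 °C after 4 generations in SC-HIS at 30 °C.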
With AUUCCUUUGGCGUAAUGGUAACGCGUUUCCCUCCUAAGGAGACGAUUGCGGGUUCGAGUCCCGUAUGGGAUG [G1A G6U C27U A43C C46U C66U A69G C71U] the “yeast fitness (ln)” value was -0.423.
With AUUCCAUUGGCGUAAUGGUAACGCGUCUCCCUCCUAAGGAGAAGAUUGCGGGUUCGAGUCCCGUAUGGGUCG [G1A G6A C46U C66U A69G A70U] the “yeast fitness (ln)” value was -0.0453.
With GUUCCAUUGGCGUAAUGGUAACGCGUCUCCCUCCUAAGGAGAAGAUUGCGGGUUCGAGUCCCGUACGGAACG [G6A C46U] the “yeast fitness (ln)” value was -0.0181.
In the case of GUUCCGUUGGCGUAAUGGUAACGCGUUUCCCUCCUAAGGAGAAGAUUGCGGGUUCGAGUCCCGUAUGGAAUG [C27U C46U C66U C71U], the “yeast fitness (ln)” value is reported as -0.376.
With GCUCCUUUGGCGUAAUGGUAACGCGUUUCCCUCCUAAGGAGACGAUUGCGGGUUCGAGUCCCGUAUGGAUCG [U2C G6U C27U A43C C46U C66U A70U] the “yeast fitness (ln)” value was -0.173.
In the case of ACUCCUUUGGCGUAAUGGUAACGCGUCUCCCUCCUAAGGAGACGACUGCGGGUUCGAGUCCCGUAAGGGGUG [G1A U2C G6U A43C C66A A69G A70G C71U], the “yeast fitness (ln)” value is reported as -0.0437.
With AGUCCGUUGGCGUAAUGGUAACGCGUCUCCCUCCUAAGGAGACGAUUGCGGGUUCGAGUCCCGUAUGGAGCG [G1A U2G A43C C46U C66U A70G] the “yeast fitness (ln)” value was -0.22.
For AGUCCGUUGGCGUAAUGGUAACGCGUCUCCCUCCUAAGGAGAAGACUGCGGGUUCGAGUCCCGUAUGGAAUG [G1A U2G C66U C71U], the “yeast fitness (ln)” value was -0.201.
For GUUCCGUUGGCGUAAUGGUAACGCGUCUCCCUCCUAAGGAGACGACUGCGGGUUCGAGUCCCGUAAGGGGCG [A43C C66A A69G A70G], the “yeast fitness (ln)” value was -0.154.
In the case of GGUCCUUUGGCGUAAUGGUAACGCGUUUCCCUCCUAAGGAGACGACUGCGGGUUCGAGUCCCGUAAGGAACG [U2G G6U C27U A43C C66A], the “yeast fitness (ln)” value is reported as -0.0341.
With GGUCCGUUGGCGUAAUGGUAACGCGUUUCCCUCCUAAGGAGAAGACUGCGGGUUCGAGUCCCGUACGGAGCG [U2G C27U A70G] the “yeast fitness (ln)” value was -0.136.
In the case of GUUCCUUUGGCGUAAUGGUAACGCGUUUCCCUCCUAAGGAGAAGACUGCGGGUUCGAGUCCCGUACGGAUCG [G6U C27U A70U], the “yeast fitness (ln)” value is reported as -0.208.
In the case of ACUCCUUUGGCGUAAUGGUAACGCGUUUCCCUCCUAAGGAGACGAUUGCGGGUUCGAGUCCCGUACGGAACG [G1A U2C G6U C27U A43C C46U], the “yeast fitness (ln)” value is reported as -0.0772.
For GUUCCAUUGGCGUAAUGGUAACGCGUUUCCCUCCUAAGGAGAAGACUGCGGGUUCGAGUCCCGUAAGGAAUG [G6A C27U C66A C71U], the “yeast fitness (ln)” value was -0.168.
In the case of GCUCCGUUGGCGUAAUGGUAACGCGUUUCCCUCCUAAGGAGAAGAUUGCGGGUUCGAGUCCCGUAUGGAACG [U2C C27U C46U C66U], the “yeast fitness (ln)” value is reported as -0.0297.
With GGUCCAUUGGCGUAAUGGUAACGCGUCUCCCUCCUAAGGAGACGAUUGCGGGUUCGAGUCCCGUAAGGAACG [U2G G6A A43C C46U C66A] the “yeast fitness (ln)” value was -0.141.
For GCUCCUUUGGCGUAAUGGUAACGCGUCUCCCUCCUAAGGAGAAGACUGCGGGUUCGAGUCCCGUAUGGGAUG [U2C G6U C66U A69G C71U], the “yeast fitness (ln)” value was -0.176.
For GGUCCGUUGGCGUAAUGGUAACGCGUCUCCCUCCUAAGGAGAAGACUGCGGGUUCGAGUCCCGUACGGAUUG [U2G A70U C71U], the “yeast fitness (ln)” value was -0.017.
In the case of GCUCCAUUGGCGUAAUGGUAACGCGUUUCCCUCCUAAGGAGAAGAUUGCGGGUUCGAGUCCCGUAUGGAUCG [U2C G6A C27U C46U C66U A70U], the “yeast fitness (ln)” value is reported as -0.112.
For GUUCCAUUGGCGUAAUGGUAACGCGUUUCCCUCCUAAGGAGAAGAUUGCGGGUUCGAGUCCCGUACGGGUCG [G6A C27U C46U A69G A70U], the “yeast fitness (ln)” value was -0.257.
In the case of GCUCCAUUGGCGUAAUGGUAACGCGUCUCCCUCCUAAGGAGACGAUUGCGGGUUCGAGUCCCGUACGGGAUG [U2C G6A A43C C46U A69G C71U], the “yeast fitness (ln)” value is reported as -0.0945.
In the case of AUUCCUUUGGCGUAAUGGUAACGCGUCUCCCUCCUAAGGAGACGACUGCGGGUUCGAGUCCCGUAUGGGAUG [G1A G6U A43C C66U A69G C71U], the “yeast fitness (ln)” value is reported as -0.587.
With AUUCCGUUGGCGUAAUGGUAACGCGUCUCCCUCCUAAGGAGACGACUGCGGGUUCGAGUCCCGUAAGGAGUG [G1A A43C C66A A70G C71U] the “yeast fitness (ln)” value was -0.164.
With AUUCCAUUGGCGUAAUGGUAACGCGUCUCCCUCCUAAGGAGAAGACUGCGGGUUCGAGUCCCGUAAGGAGUG [G1A G6A C66A A70G C71U] the “yeast fitness (ln)” value was -0.267.
In the case of GUUCCGUUGGCGUAAUGGUAACGCGUCUCCCUCCUAAGGAGACGACUGCGGGUUCGAGUCCCGUACGGGGUG [A43C A69G A70G C71U], the “yeast fitness (ln)” value is reported as -0.0742.
In the case of AUUCCUUUGGCGUAAUGGUAACGCGUCUCCCUCCUAAGGAGACGACUGCGGGUUCGAGUCCCGUAUGGGUUG [G1A G6U A43C C66U A69G A70U C71U], the “yeast fitness (ln)” value is reported as -0.433.
For GCUCCUUUGGCGUAAUGGUAACGCGUUUCCCUCCUAAGGAGACGACUGCGGGUUCGAGUCCCGUAAGGAACG [U2C G6U C27U A43C C66A], the “yeast fitness (ln)” value was -0.104.
In the case of AUUCCUUUGGCGUAAUGGUAACGCGUUUCCCUCCUAAGGAGACGACUGCGGGUUCGAGUCCCGUAAGGGUUG [G1A G6U C27U A43C C66A A69G A70U C71U], the “yeast fitness (ln)” value is reported as -0.281.
With AGUCCGUUGGCGUAAUGGUAACGCGUUUCCCUCCUAAGGAGACGACUGCGGGUUCGAGUCCCGUAUGGGGUG [G1A U2G C27U A43C C66U A69G A70G C71U] the “yeast fitness (ln)” value was -0.294.
For GUUCCUUUGGCGUAAUGGUAACGCGUUUCCCUCCUAAGGAGACGAUUGCGGGUUCGAGUCCCGUAUGGAGUG [G6U C27U A43C C46U C66U A70G C71U], the “yeast fitness (ln)” value was -0.378.
For ACUCCGUUGGCGUAAUGGUAACGCGUUUCCCUCCUAAGGAGACGAUUGCGGGUUCGAGUCCCGUAAGGAGUG [G1A U2C C27U A43C C46U C66A A70G C71U], the “yeast fitness (ln)” value was -0.16.
For GGUCCAUUGGCGUAAUGGUAACGCGUUUCCCUCCUAAGGAGACGAUUGCGGGUUCGAGUCCCGUACGGAUCG [U2G G6A C27U A43C C46U A70U], the “yeast fitness (ln)” value was -0.119.
With GCUCCUUUGGCGUAAUGGUAACGCGUUUCCCUCCUAAGGAGAAGAUUGCGGGUUCGAGUCCCGUAAGGAGUG [U2C G6U C27U C46U C66A A70G C71U] the “yeast fitness (ln)” value was -0.0247.
For GGUCCUUUGGCGUAAUGGUAACGCGUUUCCCUCCUAAGGAGAAGAUUGCGGGUUCGAGUCCCGUAAGGAACG [U2G G6U C27U C46U C66A], the “yeast fitness (ln)” value was -0.144.
For AUUCCGUUGGCGUAAUGGUAACGCGUUUCCCUCCUAAGGAGACGAUUGCGGGUUCGAGUCCCGUAUGGAACG [G1A C27U A43C C46U C66U], the “yeast fitness (ln)” value was -0.199.
In the case of GGUCCUUUGGCGUAAUGGUAACGCGUUUCCCUCCUAAGGAGAAGAUUGCGGGUUCGAGUCCCGUAUGGAAUG [U2G G6U C27U C46U C66U C71U], the “yeast fitness (ln)” value is reported as -0.246.
With GUUCCUUUGGCGUAAUGGUAACGCGUCUCCCUCCUAAGGAGAAGACUGCGGGUUCGAGUCCCGUAAGGAGCG [G6U C66A A70G] the “yeast fitness (ln)” value was -0.0102.
For ACUCCGUUGGCGUAAUGGUAACGCGUUUCCCUCCUAAGGAGACGACUGCGGGUUCGAGUCCCGUAUGGGUUG [G1A U2C C27U A43C C66U A69G A70U C71U], the “yeast fitness (ln)” value was -0.397.

— the RNAGym collection of RNA variant scans (doi:10.1038/s41586-018-0170-7)
